Measurements: ChEMBL document CHEMBL3808278, “Design, Synthesis, and Biological Evaluation of Imidazo[1,5-a]quinoline as Highly Potent Ligands of Central Benzodiazepine Receptors” (J Med Chem, 2016)
Activity calls are given as the source filed them. No cut-off for these calls is given here.

Tests used:
[1] = Displacement of [3H]-flumazenil from central-type benzodiazepine receptor in bovine cortical membrane after 90 mins by liquid-phase scintillation beta-counting method; assay type: cell membranes, Bos taurus
Method in brief: (§1)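 Competition binding against radiolabelled antagonist [3H]flumazenil in cortical membranes (bovine; human where listed); Ki reported as mean ± SEM of three independent determinations.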

Bos taurus = species: Bos taurus; experiment: Selectivity ratio, ratio of Ki for central-type benzodiazepine receptor in bovine cortical membrane to Ki for central-type benzodiazepine receptor in bovine cortical membrane in presence of 50 uM of GABA; assay type: cell membranes
Rattus norvegicus [2] = species: Rattus norvegicus; experiment: Inverse agonist activity at central-type benzodiazepine receptor in Sprague-Dawley rat cerebrocortical synaptoneurosomes assessed as decrease in 36Cl- flow after 10 secs by liquid-phase scintillation beta-counting method
Rattus norvegicus [3] = species: Rattus norvegicus; experiment: Antagonist activity at central-type benzodiazepine receptor in Sprague-Dawley rat cerebrocortical synaptoneurosomes assessed as decrease in 36Cl- flow after 10 secs by liquid-phase scintillation beta-counting method
Rattus norvegicus [4] = species: Rattus norvegicus; experiment: Partial inverse agonist activity at central-type benzodiazepine receptor in Sprague-Dawley rat cerebrocortical synaptoneurosomes assessed as decrease in 36Cl- flow after 10 secs by liquid-phase scintillation beta-counting method
[5] = Displacement of [3H]-flumazenil from central-type benzodiazepine receptor in human cortical membrane after 90 mins by liquid-phase scintillation beta-counting method; assay type: cell membranes; method in brief: as §1
Homo sapiens = species: Homo sapiens; experiment: Selectivity ratio, ratio of Ki for central-type benzodiazepine receptor in human cortical membrane to Ki for central-type benzodiazepine receptor in human cortical membrane in presence of 50 uM of GABA; assay type: cell membranes
Rattus norvegicus [6] = species: Rattus norvegicus; experiment: Partial agonist activity at central-type benzodiazepine receptor in Sprague-Dawley rat cerebrocortical synaptoneurosomes assessed as increase in 36Cl- influx after 10 secs by liquid-phase scintillation beta-counting method
Brain = experiment: Neuroprotective activity against oxygen-glucose deprivation and reoxygenation-induced injury in Sprague-Dawley rat brain cortical slices assessed as maximum recovery in LDH release at 5 uM treated during 90 mins of reperfusion phase measured after 90 mins by spetrophotometric method; assay type: functional
Method in brief: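 Rat brain cortical slices in ACSF underwent 30 min oxygen/glucose deprivation, then 90 min reoxygenated ACSF (reperfusion). Controls were kept 120 min in ACSF. Compounds (0.1–100 µM) were added only during reperfusion, and LDH release was measured. Data are means ± SEM of at least 4 experiments, analysed by ANOVA with Dunnett post test. The effective concentration is that giving the largest reduction, and recovery is the % reversion at that concentration.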

[7] = Binding affinity to rat cortical membrane central-type benzodiazepine receptor measured after 90 mins by liquid-phase scintillation beta-counting method
Rattus norvegicus [8] = species: Rattus norvegicus; experiment: Selectivity ratio, ratio of Ki for central-type benzodiazepine receptor in rat cortical membrane to Ki for central-type benzodiazepine receptor in rat cortical membrane in presence of 50 uM of GABA; assay type: cell membranes
Method in brief: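 GABA ratio is Ki without GABA divided by Ki with 50 µM GABA, from [3H]flumazenil competition binding in cortical membranes. Per the table footnote, ratio values were obtained in rat cortical membranes.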

Mus musculus [9] = species: Mus musculus; experiment: Myorelaxant effect in mouse assessed as effect on motor coordination after 30 mins by rotarad test; assay type: organism-based; details: in vivo, 0.5 h
Method in brief: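 Rota-rod test of motor coordination in mice, with compounds given per os 30 min before testing. Values are mean ± SEM of at least 10 mice.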

Mus musculus [10] = experiment: Anxiolytic activity against mouse assessed as increase in time spent in light box at 10 mg/kg, po administered 30 mins before test by light-dark box test; assay type: functional, organism-based
Method in brief: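 Light-dark box in mice measured time in the light compartment. Compounds were given per os 30 min before testing, and diazepam 1 mg kg-1 subcutaneously as reference. Values are mean ± SEM of at least 10 mice, compared with vehicle-treated animals.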

Mus musculus [11] = experiment: Neurotoxicity in mouse assessed as effect on neurological and muscular abilities at 10 mg/kg, po after 30 mins by Hole-Board test; assay type: toxicity, organism-based; details: in vivo, 0.5 h
Method in brief: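 Hole-board test 30 min after oral dosing at 10 mg kg-1 counted movements (motor activity) and head inspections (exploratory activity). Values are mean ± SEM of at least 10 mice, compared with vehicle controls.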

Mus musculus [12] = experiment: Antiamnestic activity in mouse assessed as prevention of scopalamine-induced amnesia at 10 mg/kg, po administered 30 mins before test by passive avoidance test; assay type: functional, organism-based
Method in brief: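 Passive avoidance in mice: compounds were given per os 30 min before the test, and scopolamine 1.5 mg kg-1 i.p. immediately after the punishment. Read-out was time recorded during the retention session. Values are mean ± SEM of at least 10 mice, compared with vehicle-treated animals.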

Row | Compound | Ki [1] | Ratio Ki (Bos taurus) | Antagonist activity (Rattus norvegicus [3]) | other results
1 | CCCc1c(C(=O)N(CC)CC)c2ccccc2n2cnc(C(=O)OCC)c12 | 169 nM | 0.9 |  | 
2 | CC(C)(C)OC(=O)c1ncn2c1cc(-c1ccccc1)c1ccccc12 | 55 nM | 0.8 |  | Activity (Rattus norvegicus [2]): Active
3 | CCOC(=O)c1ncn2c1cc(C(=O)N(C)Cc1ccccc1)c1ccccc12 | 20 nM | 0.52 |  | Activity (Rattus norvegicus [2]): Active
4 | CCCc1c(C(=O)N(CCC)CCC)c2ccccc2n2cnc(C(=O)OC(C)(C)C)c12 | 1440 nM | 1 | Active | 
5 | CCOC(=O)c1ncn2c1cc(-c1ccccc1)c1ccccc12 | 42 nM | 0.9 | Active | 
6 | CCCc1c(C(=O)N(CCC)CCC)c2ccccc2n2cnc(C(=O)OCC)c12 | 34 nM | 1.1 | Active | 
7 | CN1C(=O)CN=C(c2ccccc2F)c2cc([N+](=O)[O-])ccc21 [FLUNITRAZEPAM] | 5.2 nM | 1.68 |  | Activity (Rattus norvegicus [4]): Active; Ki [5]: 6.4 nM; Ratio Ki (Homo sapiens): 1.61
8 | CC(=O)N1Cc2c(C(=O)OC(C)(C)C)ncn2-c2ccc(F)cc21 | 1 nM | 1 | Active | Activity (Rattus norvegicus [6]): Active; Ki [5]: 2 nM; Ratio Ki (Homo sapiens): 1
9 | CCCc1c(C(=O)N(CC)CC)c2ccccc2n2cnc(C(=O)OC(C)(C)C)c12 | 2870 nM | 1.1 |  | 
10 | CCOC(=O)Cc1c(-c2ccccc2)c2ccccc2n2cnc(C(=O)OCC)c12 | 3.8 nM | 0.72 |  | Activity (Rattus norvegicus [2]): Active
11 | CN(C)C(=O)c1ncn2c1cc(-c1ccccc1)c1ccccc12 | 3520 nM | 1.44 |  | Activity (Rattus norvegicus [6]): Active
12 | CCOC(=O)c1ncn2c1c(CO)c(-c1ccccc1)c1ccccc12 | 1.8 nM | 1.18 |  | Activity (Rattus norvegicus [6]): Active; Activity (Brain): 39.5%; Ki [5]: 2 nM
13 | CCOC(=O)c1ncn2c1c(C)c(C(=O)OC(C)(C)C)c1ccccc12 | 1 nM | 1.4 |  | Activity (Rattus norvegicus [6]): Active
14 | CCOC(=O)c1ncn2c1CN(C(C)=O)c1ccccc1-2 | 25 nM | 0.9 | Active | Ki [5]: 33 nM
15 | CCOC(=O)c1cc2c(cn1)[nH]c1ccccc12 |  |  |  | Activity (Rattus norvegicus [4]): Active
16 | CCCN(CCC)C(=O)c1cc2c(C(=O)OC(C)(C)C)ncn2c2ccccc12 | 1.2 nM | 1.1 | Active | 
17 | CCOC(=O)c1ncn2c1c1c(c3ccccc32)CCC1 | 18 nM | 1.3 |  | 
18 | CCOC(=O)c1ncn2c1cc(C(=O)N(C)Cc1ccccc1)c1cc(F)ccc12 | 5.7 nM | 0.8 |  | Activity (Rattus norvegicus [2]): Active

Row | Compound | Ki [1] | Ratio Ki (Bos taurus) | Antagonist activity (Rattus norvegicus [3]) | other results
19 | CCCN(CCC)C(=O)c1cc2c(C(=O)OCC)ncn2c2ccccc12 | 0.91 nM | 1 | Active | 
20 | CN(Cc1ccccc1)C(=O)c1cc2c(C(=O)OC(C)(C)C)ncn2c2ccccc12 | 14 nM | 0.98 | Active | 
21 | CC(=O)N1Cc2c(C(=O)OC(C)(C)C)ncn2-c2ccccc21 | 7.3 nM | 0.98 | Active | Ki [5]: 7.7 nM; Ratio Ki (Homo sapiens): 1.04
22 | CCOC(=O)c1ncn2c1cc(C(=O)N(C)Cc1ccccc1)c1cc(C#C[Si](C)(C)C)ccc12 |  |  | Active | Ki [7]: 510 nM; Ratio Ki (Rattus norvegicus [8]): 0.99
23 | CCCCN(C)C(=O)c1cc2c(C(=O)OCC)ncn2c2ccccc12 | 1.9 nM | 0.76 |  | Activity (Rattus norvegicus [2]): Active; Activity (Mus musculus [9]): Non-toxic; Activity (Mus musculus [10]): Active; Activity (Mus musculus [11]): Non-toxic; Activity (Mus musculus [12]): Active
24 | Cc1c(-c2ccccc2)c2ccccc2n2cnc(C(=O)OC(C)(C)C)c12 | 10 nM | 1 | Active | 
25 | CCOC(=O)c1ncn2c1CN(C(C)=O)c1cc(F)ccc1-2 | 2.2 nM | 0.75 |  | Activity (Rattus norvegicus [6]): Active; Activity (Rattus norvegicus [4]): Active; Ki [5]: 2.7 nM; Ratio Ki (Homo sapiens): 0.95
26 | CCOC(=O)c1ncn2c1c(C(=O)OCC)c(-c1ccccc1)c1ccccc12 | 2190 nM | 0.66 |  | Activity (Rattus norvegicus [2]): Active
27 | C#CCN(C)C(=O)c1c(C)c2c(C(=O)OCC)ncn2c2ccccc12 | 1.2 nM | 1 | Active | 
28 | CCOC(=O)c1ncn2c1c(C)c(C(=O)N(C)Cc1ccccc1)c1ccccc12 | 6.5 nM | 1.1 | Active | 
29 | CN(Cc1ccccc1)C(=O)c1ncn2c1cc(-c1ccccc1)c1ccccc12 | 449 nM | 0.92 | Active | 
30 | CCOC(=O)c1ncn2c1cc(C(=O)N1CCN(C)CC1)c1ccccc12 | 55 nM | 1 | Active | 
31 | CN(C)C(=O)c1cc2c(C(=O)OC(C)(C)C)ncn2c2ccccc12 | 11 nM | 1.6 |  | Activity (Rattus norvegicus [6]): Active
32 | C#Cc1ccc2c(c1)c(C(=O)N(C)Cc1ccccc1)cc1c(C(=O)OCC)ncn12 |  |  | Active | Ki [7]: 161 nM; Ratio Ki (Rattus norvegicus [8]): 0.95
33 | CCOC(=O)c1ncn2c1cc(C(=O)N(C)Cc1ccccc1)c1cc(Br)ccc12 |  |  | Active | Ki [7]: 24 nM; Ratio Ki (Rattus norvegicus [8]): 0.9
34 | CCOC(=O)c1ncn2c1c(C)c(C(=O)O)c1ccccc12 | 105 nM | 1.2 |  | Activity (Rattus norvegicus [6]): Active
35 | CCOC(=O)c1ncn2c1CN(C)C(=O)c1cc(F)ccc1-2 [FLUMAZENIL] | 1.9 nM | 1.03 |  | Activity (Rattus norvegicus [4]): Active; Ki [5]: 2 nM; Ratio Ki (Homo sapiens): 1.02
